# From article PMC9279635 (Acta Pharmaceutica Sinica. B, 2021)
# Read-outs that look alike come from different tables or passages of the source.
# Columns and labels:
# KDR = KDR (Homo sapiens, UniProt P35968); test: ELISA kinase assay, KDR; type: biochemical; conditions: for inhibition at 0.1 µM: read-out: KDR inhibition @100 nmol/L
# ABL = ABL (Homo sapiens, UniProt P00519); test: Kinase selectivity test, ABL; type: biochemical; conditions: 10 nmol/L
# [1] = system: DDR2 phosphorylation in MRC-5; test: DDR2 phosphorylation in TGF-β stimulated MRC-5; type: cell-based; conditions: 1 μmol/L, MRC-5, 24 h TGF-β stimulation
# Outline: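 Confluent MRC-5 fibroblasts are stimulated with TGF-β (5 ng/mL) and treated with a range of test compound concentrations for 24 h. Western blots are probed for phospho-DDR2, fibronectin, α-SMA, with GAPDH as loading control.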
# Flt-3 = biological target: T1, Flt-3 (Homo sapiens, UniProt P36888); test: ELISA kinase assay, Flt-3; type: biochemical; conditions: for inhibition at 0.01 µM: read-out: Flt-3 inhibition @10 nmol/L
# T1 sequence (P36888 27-993): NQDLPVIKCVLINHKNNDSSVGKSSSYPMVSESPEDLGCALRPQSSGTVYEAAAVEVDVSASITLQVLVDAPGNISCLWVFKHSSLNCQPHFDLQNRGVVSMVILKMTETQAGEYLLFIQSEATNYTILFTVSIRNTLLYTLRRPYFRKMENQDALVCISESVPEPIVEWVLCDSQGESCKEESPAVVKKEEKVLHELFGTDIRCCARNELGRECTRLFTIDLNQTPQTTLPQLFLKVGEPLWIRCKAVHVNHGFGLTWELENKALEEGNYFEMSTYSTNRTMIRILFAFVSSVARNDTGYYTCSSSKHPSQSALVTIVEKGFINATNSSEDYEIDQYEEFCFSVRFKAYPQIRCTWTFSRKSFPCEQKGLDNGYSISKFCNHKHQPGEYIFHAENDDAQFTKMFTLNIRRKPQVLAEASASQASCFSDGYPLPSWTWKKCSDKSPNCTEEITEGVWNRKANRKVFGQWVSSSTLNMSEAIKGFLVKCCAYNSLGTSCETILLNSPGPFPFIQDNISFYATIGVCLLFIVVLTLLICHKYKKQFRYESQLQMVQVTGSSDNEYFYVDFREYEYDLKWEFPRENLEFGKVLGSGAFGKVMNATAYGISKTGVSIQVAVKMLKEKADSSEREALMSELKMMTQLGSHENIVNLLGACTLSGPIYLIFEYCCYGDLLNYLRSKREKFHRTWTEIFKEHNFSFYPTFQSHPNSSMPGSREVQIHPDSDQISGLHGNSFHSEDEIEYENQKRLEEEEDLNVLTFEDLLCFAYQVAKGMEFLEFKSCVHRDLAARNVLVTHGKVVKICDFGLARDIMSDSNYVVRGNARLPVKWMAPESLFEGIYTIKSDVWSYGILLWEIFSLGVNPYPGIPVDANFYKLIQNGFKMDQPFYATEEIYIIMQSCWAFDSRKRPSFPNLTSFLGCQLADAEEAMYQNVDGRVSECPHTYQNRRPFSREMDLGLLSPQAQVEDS
# DDR1 = DDR1 (Homo sapiens, UniProt Q08345); test: ELISA kinase assay, DDR1; type: biochemical
# DDR2 = biological target: T2, DDR2 (Homo sapiens, UniProt Q16832); test: ELISA kinase assay, DDR2; type: biochemical
# T2 sequence (Q16832 22-855): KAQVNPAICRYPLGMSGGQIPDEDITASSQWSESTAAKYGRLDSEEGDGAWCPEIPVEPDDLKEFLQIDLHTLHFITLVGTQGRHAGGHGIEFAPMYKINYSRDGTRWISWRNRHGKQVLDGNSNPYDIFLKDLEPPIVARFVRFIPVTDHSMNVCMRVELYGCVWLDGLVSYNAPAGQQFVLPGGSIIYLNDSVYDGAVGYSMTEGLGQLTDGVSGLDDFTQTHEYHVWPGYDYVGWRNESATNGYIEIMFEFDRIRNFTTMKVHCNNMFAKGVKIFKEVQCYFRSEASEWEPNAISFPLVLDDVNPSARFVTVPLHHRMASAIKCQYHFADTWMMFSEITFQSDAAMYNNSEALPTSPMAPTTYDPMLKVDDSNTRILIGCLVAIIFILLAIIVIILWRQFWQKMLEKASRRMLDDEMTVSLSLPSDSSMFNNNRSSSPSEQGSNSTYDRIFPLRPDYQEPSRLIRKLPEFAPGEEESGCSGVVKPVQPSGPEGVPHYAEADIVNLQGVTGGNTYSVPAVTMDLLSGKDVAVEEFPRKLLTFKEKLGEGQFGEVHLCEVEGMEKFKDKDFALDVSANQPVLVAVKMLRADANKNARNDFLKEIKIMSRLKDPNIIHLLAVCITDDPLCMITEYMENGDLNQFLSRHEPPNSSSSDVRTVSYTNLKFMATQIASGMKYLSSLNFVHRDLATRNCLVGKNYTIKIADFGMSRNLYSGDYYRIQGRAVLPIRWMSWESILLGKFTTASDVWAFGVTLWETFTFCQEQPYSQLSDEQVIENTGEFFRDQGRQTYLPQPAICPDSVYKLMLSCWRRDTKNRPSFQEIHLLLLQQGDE
# [2] = system: bleomycin-induced pulmonary fibrosis; test: BLM induced mouse lung fibrosis; type: in vivo, mice (C57BL/6)
# Outline: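 Bleomycin (1.7 U/kg) or saline is given intratracheally to mice. After 7 days, test compound is dosed once daily for 21 days (n = 6–9/group). Body weight is tracked over the period. On day 21, lung sections are stained with H&E, F4/80, Masson and COL-1, and H&E and Masson sections are scored. Data are mean ± SEM, analysed by one-way ANOVA with Fisher's LSD.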
# RET = RET (Homo sapiens, UniProt P07949); test: ELISA kinase assay, RET; type: biochemical; conditions: for inhibition at 0.01 µM: read-out: RET inhibition @10 nmol/L
# [3] = DDR2 IC50, two separate experiments
# Chain of RET (P07949 29-1114): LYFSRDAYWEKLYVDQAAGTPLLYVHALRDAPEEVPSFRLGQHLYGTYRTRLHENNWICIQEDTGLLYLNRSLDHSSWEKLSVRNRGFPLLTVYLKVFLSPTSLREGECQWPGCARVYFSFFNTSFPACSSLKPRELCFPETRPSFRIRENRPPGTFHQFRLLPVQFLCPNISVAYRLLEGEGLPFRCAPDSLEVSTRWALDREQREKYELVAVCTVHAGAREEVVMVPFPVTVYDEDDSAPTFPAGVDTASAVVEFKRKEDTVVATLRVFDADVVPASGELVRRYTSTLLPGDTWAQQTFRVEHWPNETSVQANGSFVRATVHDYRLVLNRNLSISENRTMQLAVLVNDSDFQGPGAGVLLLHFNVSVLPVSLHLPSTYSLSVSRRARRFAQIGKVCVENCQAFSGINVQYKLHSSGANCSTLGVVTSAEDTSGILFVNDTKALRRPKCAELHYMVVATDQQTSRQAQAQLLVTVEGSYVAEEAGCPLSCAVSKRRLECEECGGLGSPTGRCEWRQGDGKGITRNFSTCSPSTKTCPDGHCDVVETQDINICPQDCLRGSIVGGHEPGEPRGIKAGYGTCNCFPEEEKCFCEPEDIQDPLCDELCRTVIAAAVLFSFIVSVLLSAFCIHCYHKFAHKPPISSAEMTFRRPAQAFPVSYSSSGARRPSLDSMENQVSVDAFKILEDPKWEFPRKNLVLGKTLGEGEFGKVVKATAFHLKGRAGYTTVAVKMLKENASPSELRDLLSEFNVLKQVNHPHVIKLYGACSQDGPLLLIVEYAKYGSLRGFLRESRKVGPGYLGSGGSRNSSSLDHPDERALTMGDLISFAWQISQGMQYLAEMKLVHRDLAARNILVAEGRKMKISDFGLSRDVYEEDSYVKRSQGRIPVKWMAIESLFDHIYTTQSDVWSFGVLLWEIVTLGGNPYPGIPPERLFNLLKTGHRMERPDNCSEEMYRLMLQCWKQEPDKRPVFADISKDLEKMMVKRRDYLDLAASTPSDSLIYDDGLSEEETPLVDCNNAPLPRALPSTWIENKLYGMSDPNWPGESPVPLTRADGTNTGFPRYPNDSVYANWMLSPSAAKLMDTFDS
# Chain of DDR1 (Q08345 19-913): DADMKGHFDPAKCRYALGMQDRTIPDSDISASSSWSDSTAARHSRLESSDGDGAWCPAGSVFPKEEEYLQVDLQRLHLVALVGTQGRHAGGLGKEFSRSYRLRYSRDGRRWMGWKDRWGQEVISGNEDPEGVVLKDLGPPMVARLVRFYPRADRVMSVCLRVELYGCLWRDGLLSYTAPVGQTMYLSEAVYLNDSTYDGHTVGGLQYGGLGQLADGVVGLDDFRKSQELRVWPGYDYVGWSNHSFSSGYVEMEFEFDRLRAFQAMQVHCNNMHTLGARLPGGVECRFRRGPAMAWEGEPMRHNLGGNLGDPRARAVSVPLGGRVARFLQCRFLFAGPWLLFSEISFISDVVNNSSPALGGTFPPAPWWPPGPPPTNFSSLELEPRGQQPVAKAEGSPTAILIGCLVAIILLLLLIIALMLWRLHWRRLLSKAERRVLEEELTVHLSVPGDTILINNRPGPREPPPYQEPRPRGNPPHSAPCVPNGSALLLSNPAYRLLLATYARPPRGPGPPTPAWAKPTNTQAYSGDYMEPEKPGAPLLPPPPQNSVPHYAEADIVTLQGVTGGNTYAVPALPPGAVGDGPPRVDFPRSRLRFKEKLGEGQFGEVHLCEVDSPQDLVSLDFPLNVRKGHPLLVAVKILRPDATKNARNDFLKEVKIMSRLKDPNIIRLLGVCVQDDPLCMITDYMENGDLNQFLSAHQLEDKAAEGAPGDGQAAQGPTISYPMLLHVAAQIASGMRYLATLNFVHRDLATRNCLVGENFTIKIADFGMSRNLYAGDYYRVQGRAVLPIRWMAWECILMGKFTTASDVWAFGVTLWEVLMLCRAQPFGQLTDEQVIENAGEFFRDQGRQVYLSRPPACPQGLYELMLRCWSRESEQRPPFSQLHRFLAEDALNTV
# Chain of KDR (P35968 20-1356): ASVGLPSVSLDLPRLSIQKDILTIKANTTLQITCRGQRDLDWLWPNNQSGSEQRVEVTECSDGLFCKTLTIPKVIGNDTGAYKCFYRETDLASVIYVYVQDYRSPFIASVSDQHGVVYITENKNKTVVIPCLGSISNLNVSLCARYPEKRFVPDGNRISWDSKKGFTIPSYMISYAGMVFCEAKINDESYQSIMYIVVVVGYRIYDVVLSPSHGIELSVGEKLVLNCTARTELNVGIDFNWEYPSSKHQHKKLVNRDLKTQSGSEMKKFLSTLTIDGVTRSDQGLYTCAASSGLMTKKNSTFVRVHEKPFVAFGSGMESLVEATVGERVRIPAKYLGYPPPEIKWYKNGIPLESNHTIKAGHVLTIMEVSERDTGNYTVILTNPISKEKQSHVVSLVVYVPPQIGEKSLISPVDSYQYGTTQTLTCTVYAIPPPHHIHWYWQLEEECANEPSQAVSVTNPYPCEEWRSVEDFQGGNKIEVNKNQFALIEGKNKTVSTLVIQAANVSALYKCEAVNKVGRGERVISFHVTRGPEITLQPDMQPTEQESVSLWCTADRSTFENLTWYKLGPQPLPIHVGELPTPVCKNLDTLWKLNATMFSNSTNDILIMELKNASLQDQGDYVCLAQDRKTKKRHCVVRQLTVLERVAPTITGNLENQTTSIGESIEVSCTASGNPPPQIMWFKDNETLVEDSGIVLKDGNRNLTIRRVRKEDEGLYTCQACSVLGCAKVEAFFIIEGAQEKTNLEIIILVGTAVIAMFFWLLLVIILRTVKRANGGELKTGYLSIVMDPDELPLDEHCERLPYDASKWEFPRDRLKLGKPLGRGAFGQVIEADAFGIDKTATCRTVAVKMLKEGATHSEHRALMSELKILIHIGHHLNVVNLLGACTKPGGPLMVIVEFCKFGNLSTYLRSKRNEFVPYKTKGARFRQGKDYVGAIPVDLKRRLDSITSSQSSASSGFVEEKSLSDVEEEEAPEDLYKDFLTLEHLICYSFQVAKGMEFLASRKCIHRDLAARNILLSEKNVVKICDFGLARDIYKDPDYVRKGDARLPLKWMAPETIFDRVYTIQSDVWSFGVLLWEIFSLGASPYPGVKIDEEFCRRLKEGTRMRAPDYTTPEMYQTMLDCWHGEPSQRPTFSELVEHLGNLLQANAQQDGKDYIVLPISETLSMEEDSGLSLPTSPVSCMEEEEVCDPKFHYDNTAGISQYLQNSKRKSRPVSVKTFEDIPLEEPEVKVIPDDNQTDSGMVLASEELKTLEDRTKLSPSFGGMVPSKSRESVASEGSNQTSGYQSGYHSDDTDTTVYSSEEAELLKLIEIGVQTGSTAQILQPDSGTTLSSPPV
# Chain of ABL (P00519 whole entry): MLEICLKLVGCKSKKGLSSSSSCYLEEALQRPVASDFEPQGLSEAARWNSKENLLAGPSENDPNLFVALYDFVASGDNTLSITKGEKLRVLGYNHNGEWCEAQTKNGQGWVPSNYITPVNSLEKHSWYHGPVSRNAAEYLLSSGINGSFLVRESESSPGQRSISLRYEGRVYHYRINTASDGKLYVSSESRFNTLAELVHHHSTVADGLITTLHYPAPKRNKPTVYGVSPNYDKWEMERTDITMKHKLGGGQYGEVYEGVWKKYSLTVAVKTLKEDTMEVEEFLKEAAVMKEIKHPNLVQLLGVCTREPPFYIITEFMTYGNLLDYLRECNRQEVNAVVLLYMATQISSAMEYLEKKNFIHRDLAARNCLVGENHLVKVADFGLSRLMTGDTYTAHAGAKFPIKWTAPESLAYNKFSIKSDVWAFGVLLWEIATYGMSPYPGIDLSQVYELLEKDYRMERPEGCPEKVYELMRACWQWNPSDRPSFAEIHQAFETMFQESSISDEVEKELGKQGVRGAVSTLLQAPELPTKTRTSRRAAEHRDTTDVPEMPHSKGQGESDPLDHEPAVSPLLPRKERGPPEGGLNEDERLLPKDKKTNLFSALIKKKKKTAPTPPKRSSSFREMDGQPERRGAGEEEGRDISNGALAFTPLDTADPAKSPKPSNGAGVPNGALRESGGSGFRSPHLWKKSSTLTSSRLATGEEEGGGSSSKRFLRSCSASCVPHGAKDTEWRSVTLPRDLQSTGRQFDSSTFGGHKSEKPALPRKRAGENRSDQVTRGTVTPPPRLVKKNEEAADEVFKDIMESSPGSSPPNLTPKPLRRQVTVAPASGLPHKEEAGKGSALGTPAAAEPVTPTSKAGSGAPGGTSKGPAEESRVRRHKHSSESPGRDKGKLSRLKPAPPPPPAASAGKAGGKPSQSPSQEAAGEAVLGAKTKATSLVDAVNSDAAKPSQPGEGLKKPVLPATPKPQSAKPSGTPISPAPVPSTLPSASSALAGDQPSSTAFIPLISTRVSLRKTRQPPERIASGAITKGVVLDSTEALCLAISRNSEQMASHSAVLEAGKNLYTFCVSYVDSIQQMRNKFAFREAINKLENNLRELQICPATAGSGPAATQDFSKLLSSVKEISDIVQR
molecule,measurement,setting,value
"Cc1ccc(C(=O)NCc2cccc(C(F)(F)F)c2)cc1-c1ccc2nc(Nc3cnn(C)c3)ncc2c1 [Compound 38, 4-Methyl-3-(2-((1-methyl-1H-pyrazol-4-yl)amino)quinazolin-6-yl)-N-(3-(trifluoromethyl)benzyl)benzamide]",inhibition at 0.1 µM,KDR,94%
"Cc1ccc(NC(=O)Nc2cccc(C(F)(F)F)c2)cc1-c1ccc2nc(Nc3cnn(C)c3)ncc2c1 [Compound 37, 1-(4-Methyl-3-(2-((1-methyl-1H-pyrazol-4-yl)amino)quinazolin-6-yl)phenyl)-3-(3-(trifluoromethyl)phenyl)urea]",inhibition at 0.1 µM,KDR,89.3%
"Cc1ccc(NC(=O)C(C)c2cccc(C(F)(F)F)c2)cc1-c1ccc2nc(Nc3cnn(C)c3)ncc2c1 (stereo not drawn) [Compound 39, N-(4-Methyl-3-(2-((1-methyl-1H-pyrazol-4-yl)amino)quinazolin-6-yl)phenyl)-2-(3-(trifluoromethyl)phenyl)propanamide]",inhibition at 0.1 µM,KDR,70.2%
"O=C(Nc1cccc(C(F)(F)F)c1)c1ccc(C2CC2)c(-c2ccc3nc(Nc4cnn(C5CC5)c4)ncc3c2)c1 [Compound 36, 4-Cyclopropyl-3-(2-((1-cyclopropyl-1H-pyrazol-4-yl)amino)quinazolin-6-yl)-N-(3-(trifluoromethyl)phenyl)benzamide]",KDR inhibition ratio,KDR; 10 nmol/L,over 50%
same,inhibition at 0.1 µM,KDR,100%
same,ABL inhibition ratio,ABL,over 50%
same,inhibition of DDR2 phosphorylation,[1],high inhibitory activity
same,inhibition at 0.1 µM,Flt-3; read-out: Flt-3 inhibition@100 nmol/L,0%
same,IC50,DDR1,16 nM
"Cc1ccc(C(=O)Nc2cccc(C(F)(F)F)c2)cc1-c1ccc2cn[nH]c2c1 [Compound 7, 3-(1H-Indazol-6-yl)-4-methyl-N-(3-(trifluoromethyl)phenyl)benzamide]",IC50,DDR1,9.74 nM
"Cc1ccc(C(C)NC(=O)c2cccc(C(F)(F)F)c2)cc1-c1ccc2nc(Nc3cnn(C4CC4)c3)ncc2c1 (stereo not drawn) [Compound 43, N-(1-(3-(2-((1-Cyclopropyl-1H-pyrazol-4-yl)amino)quinazolin-6-yl)-4-methylphenyl)ethyl)-3-(trifluoromethyl)benzamide]",IC50,DDR2; [3],4.3 ± 1 nM
same,inhibition at 0.1 µM,KDR,26.9%
COC(=O)c1ccc2c(c1)NC(=O)/C2=C(\Nc1ccc(N(C)C(=O)CN2CCN(C)CC2)cc1)c1ccccc1 [nintedanib],weight of mice at the end of the treatment,[2]; 60 mg/kg once daily,24.54 ± 2.09 g
same,weight recovery ratio,"[2]; BLM mice, 60 mg/kg",12.93%
same,Masson score,"[2]; BLM mice, 60 mg/kg, vehicle 2.67 ± 0.57, scale 1–4",1.89 ± 0.55
"Cc1ccc(C(=O)Nc2cccc(C(F)(F)F)c2)cc1-c1ccc2nc(Nc3cnn(C4CC4)c3)ncc2c1 [Compound 24, 3-(2-((1-Cyclopropyl-1H-pyrazol-4-yl)amino)quinazolin-6-yl)-4-methyl-N-(3-(trifluoromethyl)phenyl)benzamide]",IC50,DDR2; [3],2.8 ± 0.5 nM
same,inhibition of DDR2 phosphorylation,[1],high inhibitory activity
same,IC50,DDR1,13.8 nM
"Cc1ccc(C(=O)Nc2cc(CN3CCCN(C)CC3)cc(C(F)(F)F)c2)cc1-c1ccc2nc(Nc3cnn(C)c3)ncc2c1 [Compound 30, 4-Methyl-N-(3-((4-methyl-1,4-diazepan-1-yl)methyl)-5-(trifluoromethyl)phenyl)-3-(2-((1-methyl-1H-pyrazol-4-yl)amino)quinazolin-6-yl)benzamide]",IC50,DDR2; [3],2.8 ± 0.2 nM
same,inhibition at 0.01 µM,RET,93.2%
same,inhibition at 0.01 µM,Flt-3,97%
"N-(3-((3,5-Dimethylpiperazin-1-yl)methyl)-5-(trifluoromethyl)phenyl)-4-methyl-3-(2-((1-methyl-1H-pyrazol-4-yl)amino)quinazolin-6-yl)benzamide [Compound 29]",IC50,"DDR2; read-out: DDR2 IC50, two separate experiments",2.7 ± 0.2 nM
same,RET inhibition @10 nmol/L,RET; 10 nmol/L,91.6%
same,Flt-3 inhibition @10 nmol/L,Flt-3; 10 nmol/L,93.8%
"CC(=O)N1CCN(Cc2cc(NC(=O)c3ccc(C)c(-c4ccc5nc(Nc6cnn(C)c6)ncc5c4)c3)cc(C(F)(F)F)c2)CC1 [Compound 28, N-(3-((4-Acetylpiperazin-1-yl)methyl)-5-(trifluoromethyl)phenyl)-4-methyl-3-(2-((1-methyl-1H-pyrazol-4-yl)amino)quinazolin-6-yl)benzamide]",IC50,DDR2; [3],1.8 ± 0.1 nM
same,inhibition at 0.01 µM,RET,91.8%
same,inhibition at 0.01 µM,Flt-3,92.4%
